Key:
[1] = test system: Human alphaherpesvirus 1; assay: Antiviral activity against Herpes simplex virus KOS infected in HEL cells assessed as inhibition of virus-induced cytopathicity; type: functional, organism-based
Procedure, shortened: (§1)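 Confluent HEL cell cultures were inoculated with 100 CCID50 of virus in the presence of varying compound concentrations. Cytopathicity or plaque formation was scored once untreated infected controls reached completion. EC50 is the concentration inhibiting virus-induced cytopathicity by 50%.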

[2] = (§2) Cytotoxicity against human CEM cells; type: cell-based, CCRF-CEM; details: CEM (CCRF-CEM) cells
[3] = test system: Human immunodeficiency virus 2; assay: Antiviral activity against Human immunodeficiency virus type 2 ROD infected in human CEM cells assessed as inhibition of virus-induced giant cell formation after 4 to 5 days by microscopic analysis; type: functional, organism-based, ISOLATE ROD, CCRF-CEM
Procedure, shortened: (§3)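 CEM cells (~3×10^5/mL) were infected with 100 CCID50/mL HIV-1 IIIB or HIV-2 ROD with compound dilutions. After 4–5 days at 37°C, syncytium formation was scored microscopically. EC50 is the concentration inhibiting giant cell formation by 50%.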

[4] = test system: CCRF-CEM; assay: Cytostatic activity against human CEM cells after 72 hrs by coulter counting analysis; type: functional, cell-based
Procedure, shortened: (§4)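 (5-7.5)×10^4 cells/well were incubated with compound at 37°C, for 48 h (L1210) or 72 h (CEM, HeLa), then counted by Coulter counter. IC50 is the concentration inhibiting proliferation by 50%.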

[5] = test system: Human alphaherpesvirus 2; assay: Antiviral activity against Herpes simplex virus G infected in HEL cells assessed as inhibition of virus-induced cytopathicity; type: functional, organism-based, strain G; procedure, shortened: as §1
[6] = test system: Vaccinia virus; assay: Antiviral activity against Vaccinia virus Lederle infected in HEL cells assessed as inhibition of virus-induced cytopathicity; type: functional, organism-based; details: Orthopoxvirus vaccinia; procedure, shortened: as §1
[7] = Cytotoxicity against HEL cells assessed as change in cellular morphology by microscopic analysis; type: cell-based; details: human, read-out: MIC
Procedure, shortened: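 Uninfected HEL monolayers were exposed to compound. Minimal cytotoxic concentration is the concentration causing microscopically visible alteration of cell morphology.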

[8] = test system: Human immunodeficiency virus 1; assay: Antiviral activity against Human immunodeficiency virus 1 3B infected in human CEM cells assessed as inhibition of virus-induced giant cell formation after 4 to 5 days by microscopic analysis; type: functional, organism-based, CCRF-CEM; procedure, shortened: as §3
[9] = test system: L1210; assay: Cytostatic activity against mouse L1210 cells after 48 hrs by coulter counting analysis; type: functional, cell-based; procedure, shortened: as §4
[10] = test system: HeLa; assay: Cytostatic activity against human HeLa cells after 72 hrs by coulter counting analysis; type: functional, cell-based; procedure, shortened: as §4
[11] = test system: Human alphaherpesvirus 1; assay: Antiviral activity against thymidine kinase-deficient acyclovir-resistant Herpes simplex virus KOS infected in HEL cells assessed as inhibition of virus-induced cytopathicity; type: functional, organism-based; details: Human alphaherpesvirus 1, KOS; procedure, shortened: as §1
[12] = Antiproliferative activity against human epidermal keratinocytes after 96 hrs by trypan blue staining-based Neubauer haemocytometric analysis; type: cell-based; details: Keratinocyte
Procedure, shortened: (§5)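 SiHa and HPV16+ M08 vulval keratinocytes (VIN3 biopsy-derived) were seeded at 4×10^3 cells/well; human epidermal keratinocytes (EpiLife medium) at 3.5×10^4 cells/well. All adhered 24 h, then were exposed to 0.1 and 1 μM compound in replicate for 96 h at 37°C. Cells were trypsinised, resuspended in PBS and counted in 0.4% trypan blue on a haemocytometer.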

[13] = Antiproliferative activity against human M08 cells infected with HPV-16 after 96 hrs by trypan blue staining-based Neubauer haemocytometric analysis; type: functional, cell-based; details: M08, 96 h; procedure, shortened: as §5
[14] = test system: SiHa; assay: Antiproliferative activity against human SiHa cells infected with HPV-16 after 96 hrs by trypan blue staining-based Neubauer haemocytometric analysis; type: functional, cell-based; procedure, shortened: as §5
[15] = test system: HeLa; assay: Antiproliferative activity against human HeLa cells infected with HPV-18 after 72 hrs by flow cytometric analysis; type: functional, cell-based
Procedure, shortened: (§6)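 SiHa (HPV16+), HeLa (HPV18+) and C33A (HPV-) cervical carcinoma lines grown in DMEM with 10% FBS at 37°C, 5% CO2. Seeded 4×10^3 cells/well and left to adhere 24 h. Treated in triplicate with 1, 10 and 100 μM of compound formulated in ~1% DMSO/PBS pH 7.4.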

[16] = Antiproliferative activity against human C33A cells after 72 hrs by flow cytometric analysis; type: cell-based, C-33-A; procedure, shortened: as §6
[17] = test system: SiHa; assay: Antiproliferative activity against human SiHa cells infected with HPV-16 after 72 hrs by flow cytometric analysis; type: functional, cell-based; procedure, shortened: as §6
[18] = Prodrug activation assessed as carboxypeptidase Y (unknown origin)-mediated aminoacyl phosphonamidate ester formation at 3 mg at 25 degC up to 12 hrs by [31P]-NMR analysis
Procedure, shortened: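 Compound (3.0 mg) in acetone-d6 plus Trizma buffer pH 7.6 was recorded by 31P NMR at 25°C as control. Carboxypeptidase Y (0.1 mg in Trizma) was then added, and spectra were taken every 7 min over 12 h at 25°C.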

[19] = test system: CCRF-CEM; assay: as §2; type: cell-based; details: ccrf-cem
[20] = test system: Human immunodeficiency virus 1; assay: microbe, parasite or virus in culture; details: Human immunodeficiency virus 1, 3B, MT2
[21] = Cytotoxicity against human MT2 cells
[22] = Human alphaherpesvirus 1, KOS, HEL
[23] = Human immunodeficiency virus 2, ISOLATE ROD, CCRF-CEM
[24] = Human alphaherpesvirus 2, strain G, HEL
[25] = Human immunodeficiency virus 1, 3B, CCRF-CEM

Row | Structure (SMILES) | EC50 [1, 22] [µM] | CC50 [2] [µM] | EC50 [3, 23] [µM] | IC50 ([4]; Homo sapiens, CCRF-CEM, 72 h) [µM] | EC50 [5, 24] [µM] | EC50 [6] [µM] | MCC [7] [µM] | EC50 [8, 25] [µM] | IC50 ([9]; Mus musculus, L1210, 48 h) [µM] | IC50 ([10]; Homo sapiens, HeLa, 72 h) [µM] | EC50 [11] [µM] | IC50 ([16]; Homo sapiens, C-33-A, 72 h) [µM] | also measured
1 | C[C@H](NP(=O)(COCCn1cnc2c(N)ncnc21)Oc1cccc2ccccc12)C(=O)OCc1ccccc1 (stereo not given in full) | 0.02 | 0.12 | 0.05 | 0.12 | 0.008 | 9.5 | > 100 | 0.03 | 0.041 | 1.6 | 0.7 |  | 
2 | C[C@H](NP(=O)(COCCn1cnc2c(N)ncnc21)N[C@@H](C)C(=O)OCc1ccccc1)C(=O)OCc1ccccc1 | 0.7 | 0.14 | 0.025 | 0.14 | 0.25 | 5 | > 100 | 0.04 | 0.21 | 0.67 | 0.6 |  | 
3 | C[C@H](NP(=O)(COCCn1cnc2c(N)ncnc21)N[C@@H](C)C(=O)OCC(C)(C)C)C(=O)OCC(C)(C)C | 0.3 | 0.2 | 0.019 | 0.2 | 0.2 | 2.7 | > 100 | 0.024 | 0.24 | 1.6 | 0.3 | 0.84 | IC50 [12]: 0.3 µM; IC50 [13]: 0.82 µM; IC50 [14]: 0.83 µM; IC50 ([15]; Homo sapiens, HeLa, 72 h): 0.6 µM; IC50 [17]: 0.66 µM
4 | C[C@H](NP(=O)(COCCn1cnc2c(N)ncnc21)Oc1ccccc1)C(=O)OCC(C)(C)C (stereo not given in full) | 0.6 | 0.4 | 0.044 | 0.4 | 0.15 | 3.7 | > 100 | 0.056 | 0.15 | 2.2 | 0.55 |  | 
5 | C[C@H](NP(=O)(COCCn1cnc2c(N)ncnc21)Oc1cccc2ccccc12)C(=O)OCC(C)(C)C (stereo not given in full) | 0.25 | 0.045 | 0.019 | 0.045 | 0.1 | 1.6 | > 100 | 0.032 | 0.068 | 0.92 | 0.2 | 0.54 | IC50 [12]: 0.076 µM; IC50 [13]: 0.048 µM; IC50 [14]: 0.09 µM; IC50 ([15]; Homo sapiens, HeLa, 72 h): 0.5 µM; IC50 [17]: 0.6 µM
6 | C[C@H](NP(=O)(COCCn1cnc2c(N)ncnc21)Oc1cccc2c1CCCC2)C(=O)OCC(C)(C)C (stereo not given in full) | 0.13 | 0.019 | 0.007 | 0.019 | 0.05 | 1.3 | > 100 | 0.017 | 0.026 | 0.45 | 0.12 |  | Drug metabolism [18]: metabolite_detected
7 | C[C@H](Cn1cnc2c(N)ncnc21)OCP(=O)(N[C@@H](C)C(=O)OCc1ccccc1)N[C@@H](C)C(=O)OCc1ccccc1 | 10 | 6.9 | 0.014 | > 500 | 3 | 20 | > 100 | 0.03 | 120 | > 500 | 7 |  | 
8 | C[C@H](Cn1cnc2c(N)ncnc21)OCP(=O)(N[C@@H](C)C(=O)OCC(C)(C)C)N[C@@H](C)C(=O)OCC(C)(C)C | 1.5 | 1.2 | 0.002 | 1.2 | 0.7 | 6 | > 100 | 0.004 | 1.5 | 4 | 2 | 0.7 | IC50 ([15]; Homo sapiens, HeLa, 72 h): 0.54 µM; IC50 [17]: 0.73 µM
9 | C[C@H](Cn1cnc2c(N)ncnc21)OCP(=O)(N[C@@H](C)C(=O)OCc1ccccc1)Oc1cccc2ccccc12 (stereo not given in full) | 1.3 | 4.4 | 0.011 | 4.4 | 0.7 | 5.5 | > 100 | 0.019 | 3.7 | 11 | 0.8 |  | 
10 | C[C@H](Cn1cnc2c(N)ncnc21)OCP(=O)(N[C@@H](C)C(=O)OCC(C)(C)C)Oc1ccccc1 (stereo not given in full) | 1.3 | 2.3 | 0.012 | 2.3 | 0.7 | 8 | > 100 | 0.018 | 4 | 8 | 1 |  | 
11 | C[C@H](Cn1cnc2c(N)ncnc21)OCP(=O)(N[C@@H](C)C(=O)OCC(C)(C)C)Oc1cccc2c1CCCC2 (stereo not given in full) | 1.4 | 2 | 0.009 | 2 | 1.4 | 10.5 | > 100 | 0.011 | 1.3 | 5.3 | 5.5 |  | 
12 | C[C@H](Cn1cnc2c(N)ncnc21)OCP(=O)(N[C@@H](C)C(=O)OCC(C)(C)C)Oc1cccc2ccccc12 (mixture of isomers) |  |  |  |  |  |  |  |  |  |  |  |  | EC50 ([1]; hel): 2 µM; CC50 [19]: 3.9 µM; EC50 ([3]; ccrf-cem): 0.004 µM; IC50 ([4]; ccrf-cem): 3.9 µM; EC50 ([5]; hel): 0.8 µM; IC50 ([15]; hela): 6.2 µM; IC50 ([16]; c-33-a): 6 µM; EC50 ([8]; ccrf-cem): 0.003 µM; IC50 ([9]; l1210): 2.2 µM; IC50 ([10]; hela): 12 µM; IC50 [17]: 7.8 µM
13 | C[C@H](Cn1cnc2c(N)ncnc21)OCP(=O)(N[C@@H](C)C(=O)OCC(C)(C)C)Oc1cccc2ccccc12 (stereo in doubt; 15) | 1.5 | 6.9 | 0.007 | 6.9 | 0.7 | 4 | > 100 |  |  | 17 | 2 | 7.6 | IC50 ([15]; hela): 0.53 µM; EC50 ([8]; ccrf-cem): 0.009 µM; IC50 ([9]; l1210): 5.6 µM
14 | Nc1ncnc2c1ncn2CCOCP(=O)(O)O [ADEFOVIR] | 4.7 | ≥ 50 | 8.2 | 24 | 6.3 |  | > 100 | 8.4 | 3 | 181 | 7 | 7.8 | 
15 | CC(C)OC(=O)[C@H](C)N[P@](=O)(CO[C@H](C)Cn1cnc2c(N)ncnc21)Oc1ccccc1 [TENOFOVIR ALAFENAMIDE] |  |  |  |  |  |  |  |  |  |  |  |  | EC50 [20]: 0.005 µM; CC50 [21]: 40 µM
16 | C[C@H](Cn1cnc2c(N)ncnc21)OCP(=O)(O)O [TENOFOVIR ANHYDROUS] | 105 | > 500 | 3.7 | 6.9 | 122 | > 100 | > 100 | 3.9 | 11 | 17 | 151 |  | 
